Apaf-1 act = human Apaf-1 activation; 330,000 compounds, 0.31% hits; O14727; Apaf-1 apoptosome caspase-3 activation, DEVD-Rh110 fluorescence; stronger effect = lower value; activity change, negative = activation, % at 20 µM;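 active = activity change at or below -40% at 20 µM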
Target sequence (O14727 whole entry, looked up): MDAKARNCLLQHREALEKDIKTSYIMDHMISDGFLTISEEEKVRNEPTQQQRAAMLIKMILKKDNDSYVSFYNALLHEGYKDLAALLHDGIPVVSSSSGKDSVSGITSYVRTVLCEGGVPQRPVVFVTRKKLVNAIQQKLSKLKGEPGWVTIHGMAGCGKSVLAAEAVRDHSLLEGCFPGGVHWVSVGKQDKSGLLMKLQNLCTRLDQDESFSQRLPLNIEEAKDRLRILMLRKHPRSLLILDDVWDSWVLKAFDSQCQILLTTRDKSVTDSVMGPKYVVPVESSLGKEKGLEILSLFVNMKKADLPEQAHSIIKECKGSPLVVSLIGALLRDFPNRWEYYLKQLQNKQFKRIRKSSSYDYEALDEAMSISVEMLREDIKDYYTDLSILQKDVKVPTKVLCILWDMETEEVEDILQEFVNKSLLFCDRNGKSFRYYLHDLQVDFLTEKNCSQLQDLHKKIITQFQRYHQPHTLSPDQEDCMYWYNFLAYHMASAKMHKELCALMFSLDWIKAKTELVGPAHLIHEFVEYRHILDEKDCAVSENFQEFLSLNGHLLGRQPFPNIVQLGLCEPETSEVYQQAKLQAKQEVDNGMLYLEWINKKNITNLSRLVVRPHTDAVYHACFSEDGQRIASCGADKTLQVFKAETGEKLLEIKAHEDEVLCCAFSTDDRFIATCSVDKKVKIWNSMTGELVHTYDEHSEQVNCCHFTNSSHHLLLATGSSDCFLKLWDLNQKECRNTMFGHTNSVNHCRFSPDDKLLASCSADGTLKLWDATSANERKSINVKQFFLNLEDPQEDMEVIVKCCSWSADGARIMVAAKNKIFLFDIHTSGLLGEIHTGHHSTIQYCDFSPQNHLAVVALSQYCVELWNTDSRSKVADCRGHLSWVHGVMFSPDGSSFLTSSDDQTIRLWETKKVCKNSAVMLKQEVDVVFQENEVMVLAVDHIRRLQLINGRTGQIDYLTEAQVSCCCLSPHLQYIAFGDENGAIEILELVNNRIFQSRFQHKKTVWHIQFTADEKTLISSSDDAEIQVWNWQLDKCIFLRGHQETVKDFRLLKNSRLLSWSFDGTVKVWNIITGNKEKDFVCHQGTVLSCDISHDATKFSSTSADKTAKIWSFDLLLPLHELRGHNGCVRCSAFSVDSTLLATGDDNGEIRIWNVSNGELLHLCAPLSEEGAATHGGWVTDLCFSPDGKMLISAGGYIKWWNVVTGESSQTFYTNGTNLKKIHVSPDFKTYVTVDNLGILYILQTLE
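Material: reconstituted apoptosome of Apaf-1, cytochrome c, caspase-9, procaspase-3; times: 30 min preincubation, 50 min reaction, room temperature; measured by: fluorescence, 540 nm emission, 480 nm excitation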
Rh110 interf act = counter-screen for Apaf-1 activators: fluorescence interference. shares compounds with Apaf-1 act. Rh110 fluorescence interference, quenched caspase reaction, Ex480/Em540. fluorescence interference (activity change), % at 20 µM, hits read low. 980 tested, under 10 active. AID 504616;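 active = mean activity change at or below -40% when tested at 20 µM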
Apaf-1 act conf = Apaf-1 (human) activation, single-dose confirmed; shares compounds with Apaf-1 act; reconstituted apoptosome caspase-3 activity, DEVD-Rh110 fluorescence; stronger effect = lower value; activity change, negative = activation, % at 20 µM; 980 compounds, 5% hits; AID 504617;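 active = mean activity change at or below -40%, meaning activation of 40% or more, at 20 µM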
Fluor interf act = Apaf-1 activator counter-screen fluorescence artifact; shares compounds with Apaf-1 act; fluorescence interference counterscreen, Apaf-1 activator assay; EC50, µM; 55 tested, under 10 active; AID 588592; call rule not given here
The depositor's hits bear a star; nt = not tested or not shown. Only a sample is shown.

SMILES | Apaf-1 act | Rh110 interf act | Apaf-1 act conf | others
CC1=NN(c2ccc(C)c(C)c2)C(=O)/C1=C/c1ccc2c(c1)n(C)c(=O)n2C | 94 | nt | nt
CCN1CCN(C(=O)CN(c2cc(OC)ccc2OC)S(C)(=O)=O)CC1 | -191* | 3 | 13
O=C(c1ccco1)N1CCN(C(=O)c2cn(-c3ccccc3)nc2-c2ccc(F)cc2)CC1 | 72 | nt | nt
CCOC(=O)N1CCN(C2=C(NS(=O)(=O)c3ccc(C)cc3)C(=O)c3ccccc3C2=O)CC1 | 86 | nt | nt
CCN1CCN(c2ccc(S(=O)(=O)N3CCOCC3)cc2NC(=O)CC(C)C)CC1 | 50 | nt | nt
CC[C@]12c3[nH]c4ccc(OC)cc4c3CCN1C(=O)C(CC(=O)NC/C=C(\C)CCC=C(C)C)C[C@@H]2C(=O)N1CCN(C(=O)c2ccco2)CC1 (stereo partly specified) | 40 | nt | nt
Oc1ccc(C=Nc2ccc3ncccc3c2)c(O)c1 | 95 | nt | nt
c1ccc(-c2sc3ccccc3c2-c2ccc(OCCN3CCCCC3)cc2)cc1 | 52 | nt | nt
CN1CCN(c2ccc(-c3cccc(NC(=O)COc4ccccc4)c3)nn2)CC1 | 47 | nt | nt
Cc1cc(C)c(S(=O)(=O)/N=C2\C=C(Nc3ccc(C(=O)O)cc3)C(=O)c3ccccc32)c(C)c1 | 89 | nt | nt
COc1ccc(-c2cc(C)no2)cc1S(=O)(=O)N1CCOc2ccccc21 | -425* | 9 | 14
CCCCn1c(NC(=O)c2ccccc2Cl)c(C#N)c2nc3ccccc3nc21 | 93 | nt | nt
COC1=CC(=O)c2ccccc2C1=O | 79 | nt | nt
COc1cc([N+](=O)[O-])ccc1NC(=O)COC(=O)c1ccc(NC(N)=O)cc1 | -44* | -1 | -43* | Fluor interf act=>100
CCOc1ccc(/C=N/OCC(=O)Nc2cc(S(=O)(=O)N3CCOCC3)ccc2OC)cc1 | -55* | -2 | 14
C#CCOCCOCCOCCNc1nc(N2CCN(C(=O)[C@H](CCCCN)n3cc(CN)nn3)CC2)nc(N2CCN(C(=O)[C@H](CCCCN)n3cc([C@@H](N)[C@H](C)CC)nn3)CC2)n1 | 40 | nt | nt
CCN(CC)CCn1c2c(c(SCC(=O)Nc3nccs3)nc1=O)CCCC2 | -50* | -4 | 10
CCN(CC(=O)Nc1c(F)cccc1F)C(=O)CNC(=O)c1ccc2c(c1)OCO2 | 53 | nt | nt
Cc1ccc(C)c2[nH]c(=O)c(C(c3nnnn3Cc3ccco3)N3CCc4ccccc4C3)cc12 (stereo unspecified) | 71 | nt | nt
O=c1ccc2cc3c([nH]c4ccc(Br)cc43)oc-2c1O | 85 | nt | nt
COc1ccc(N2C(=O)CCC(C(=O)O)C2c2ccccc2OC)cc1 (stereo unspecified) | -172* | -2 | 6
CCOc1cc(CNc2ccc3cn[nH]c3c2)ccc1OC | 85 | nt | nt
C=CCC[C@@H](Cc1ccc(F)cc1)C(=O)OC[C@@H]1CCCN1C(=O)[C@@H](CC=C)CC(=O)N(CCO)Cc1ccccc1 | 48 | nt | nt
CCN(C(=S)NC(=O)c1ccco1)c1cccc2ccccc12 | 82 | nt | nt
O=C(NCCO)Nc1ccc2nc(-c3ccco3)c(-c3ccco3)nc2c1 | 71 | nt | nt
SMILES | Apaf-1 act | Rh110 interf act | Apaf-1 act conf | others
O=C1c2ccccc2C(O)N1Cc1cccs1 (stereo unspecified) | -41* | 0 | 4
O=C(NC1CC1)c1cc2ccccc2o1 | -363* | 1 | -1
Cc1cccc(OCc2nc3ccccc3c(=O)n2N)c1 | -92* | -1 | 5
CC(C)(C)NC(=O)NC(=O)COC(=O)c1nc(-c2ccccc2)n(-c2cccc(C(F)(F)F)c2)n1 | -47* | 17 | 13
COc1ccc(OCc2cc(C(=O)N3CCC(OC)CC3)no2)c2ccccc12 | 49 | nt | nt
COc1cc(S(=O)(=O)Nc2ccccc2)ccc1NC=O | -49* | -3 | 11
CCC[C@@H](CN1CCC[C@H]1CN1C(N)=NC[C@@H]1Cc1ccccc1)N1C[C@@H](Cc2ccccc2)N(CCc2ccc(Cl)c(Cl)c2)C1=N | 78 | nt | nt
COc1ccc(S(=O)(=O)/N=C2\C=C(Nc3ccc(O)cc3)C(=O)c3ccccc32)cc1 | 96 | nt | nt
O=C(COC(=O)c1ccccc1)NCC1CCCO1 (stereo unspecified) | 56 | nt | nt
CN1N=C(C(C)(C)C)CC1=O | 41 | nt | nt
CCCCn1c(NC(=O)c2ccc(F)cc2)c(C#N)c2nc3ccccc3nc21 | 95 | nt | nt
CCOc1ccc(-n2c(SCc3ccc([N+](=O)[O-])cc3)nnc2-c2ccc(OC)cc2)cc1 | -304* | -4 | 18
CC1(C(=O)NC2CCCC2)CCC(=O)N1Cc1ccccc1Cl (stereo unspecified) | -106* | -8 | 9
CN(C)CCCNc1cc(C(C)(C)C)nc2c(-c3ccc(Cl)cc3)cnn12 | 58 | nt | nt
CN1CCc2cc3c(c4c2[C@H]1[C@H](O)c1ccccc1-4)OCO3 | 48 | nt | nt
COc1ccc(-c2cc(C(=O)N3CCN(C(c4ccccc4)c4ccccc4)CC3)no2)cc1OC | -159* | -6 | 10
CCc1nnc(NC(=O)c2ccc(S(=O)(=O)N3CCCCC3)cc2)s1 | 55 | nt | nt
CC(C)C[C@H]1CN=C(Nc2ccccc2)N1CC1CCC(C(C)(C)C)CC1 (stereo partly specified) | 56 | nt | nt
COc1ccc(O)c(N)c1 | 76 | nt | nt
CCN(CC)c1ccc(N=Cc2ccccc2[N+](=O)[O-])cc1 | 62 | nt | nt
CCCc1cc(C(=O)Nc2sc(C(C)=O)c(C)c2C(=O)OCC)no1 | -192* | -7 | 8
CCN(CC(=O)Nc1ccccc1C(F)(F)F)C(=O)c1ccccc1SCC(=O)N1CCCC1 | 43 | nt | nt
CCOC(=O)c1c(-c2ccc(-c3ccccc3)cc2)csc1NC(=O)CNCCN(C)C | 42 | nt | nt
NC1=NC[C@@H](CC2CCCCC2)N1CCc1cc(C(F)(F)F)cc(C(F)(F)F)c1 | 79 | nt | nt
COc1ccc(C2(c3ccc(OC)cc3)NC(=O)N(CC(=O)Nc3ccc(N4CCOCC4)cc3)C2=O)cc1 | 41 | nt | nt
SMILES | Apaf-1 act | Rh110 interf act | Apaf-1 act conf | others
CCc1ccccc1N1CSC2=C(C#N)C(c3cc(OC)c(OC)cc3OC)CC(=O)N2C1 (stereo unspecified) | 43 | nt | nt
Cc1cccc(Oc2nc(-c3ccccn3)nc3ccccc23)c1 | -553* | 12 | 12
COc1cc(/C=C2\C(=O)N(CCC#N)N=C2C)c(Br)cc1OC(C)C | 79 | nt | nt
COc1ccc(Cn2c(N)c(C#N)c3nc4ccccc4nc32)cc1OC | 86 | nt | nt
O=C1c2[nH]nc(-c3ccccc3O)c2C(c2cccc(Cl)c2)N1Cc1ccco1 (stereo unspecified) | 42 | nt | nt
Cc1ccc(S(=O)(=O)/N=C2\C=C(Nc3cccc(C(=O)O)c3)C(=O)c3ccccc32)cc1 | 94 | nt | nt
O=C(N/N=C/c1ccc(OC(=O)c2ccccc2)cc1)c1ccc(CN2CCOCC2)cc1 | -68* | 0 | 11
CN1CCc2c(sc(NC(=O)c3ccc(C(=O)c4ccccc4)cc3)c2C(N)=O)C1 | 44 | nt | nt
Cc1cc(N)c2cc(NC(=O)/C=C/c3ccccc3Cl)ccc2n1 | 64 | nt | nt
CCNC(=S)SCCOc1ccc(C)cc1 | -127* | 12 | 20
